Screening data: PubChem BioAssay, several laboratories
This is a sample that favours compounds with a hit; in the whole collection about 2.1% have one here.
GSK3A inh – blockers of GSK3A enzyme activity – biochemical, luminescence, cell-free homogeneous, HTS, primary screen | Glycogen synthase kinase-3 alpha (Homo sapiens), P49840 | GSK-3 alpha kinase, ADP-Glo luminescence, 60 min | inhibition, % at 10 µM | 320,000 tested, 0.1% active | AID 2650, 2010;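 active = more than half of replicates show inhibition above 20%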;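 also: GST-tagged GSK-3 alpha with peptide substrate and 25 µM ATP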
MEKK3 PB1 HTS – modulators of MEKK3-MEK5 PB1 binding, primary screen, biochemical, wildtype MEKK3, multiplex bead flow cytometry, Alexa488-MEK5 | 290,000 tested, 1.4% active | binding response (% of control), % at 10 µM | bead-based flow cytometry, Alexa488-MEK5 binding to MEKK3; actives lie on both sides; 0 = blocked by unlabeled MEK5, 100 = vehicle;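 active = binding response more than 3 SD above or below the average of its plate-row segment, actives on both sides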;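 also: Alexa488 bead fluorescence after subtracting the streptavidin-only scavenger bead signal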
Target sequence (Q99759 whole entry, looked up): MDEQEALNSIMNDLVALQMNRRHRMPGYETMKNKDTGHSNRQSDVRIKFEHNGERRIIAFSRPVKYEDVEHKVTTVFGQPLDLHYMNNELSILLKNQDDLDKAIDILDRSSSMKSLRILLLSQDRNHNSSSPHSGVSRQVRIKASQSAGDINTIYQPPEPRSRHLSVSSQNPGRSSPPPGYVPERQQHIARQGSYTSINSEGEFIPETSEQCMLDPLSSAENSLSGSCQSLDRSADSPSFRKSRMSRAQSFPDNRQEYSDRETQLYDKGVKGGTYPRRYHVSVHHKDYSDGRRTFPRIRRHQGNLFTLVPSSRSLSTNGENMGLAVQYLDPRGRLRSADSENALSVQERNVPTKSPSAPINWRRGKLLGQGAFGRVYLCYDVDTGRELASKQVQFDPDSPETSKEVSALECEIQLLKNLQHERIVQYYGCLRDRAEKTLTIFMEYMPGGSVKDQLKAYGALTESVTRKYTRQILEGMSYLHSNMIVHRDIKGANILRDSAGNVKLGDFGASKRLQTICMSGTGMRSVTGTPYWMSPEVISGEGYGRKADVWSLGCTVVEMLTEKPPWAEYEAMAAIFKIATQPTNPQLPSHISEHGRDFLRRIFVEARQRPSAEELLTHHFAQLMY
MEKK2wt PB1 HTS – modulators of MEK5 binding to wildtype MEKK2, primary screen, biochemical, multiplex bead flow cytometry, Alexa488-MEK5 | Mitogen-activated protein kinase kinase kinase 2 (Homo sapiens), Q9Y2U5 | Alexa488-MEK5 binding to MEKK2 WT; actives lie on both sides | binding response (% of control), % at 10 µM | 290,000 tested, 1.1% active | AID 1531, 2009; in the data active = binding response below about 67% or above about 130%
GSK3B inh – human GSK3beta kinase inhibitors, primary screen, biochemical, cell-free homogeneous, HTS | GST-GSK3beta kinase, ADP-Glo luminescence, 60 min; active compounds read low | AID 2097, 2009 | Glycogen synthase kinase-3 beta (Homo sapiens), P49841 | activity score (negative = inhibition), % at 10 µM | 300,000 tested, 0.038% active;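 active = more than half of replicate wells score below -50%, meaning over 50% inhibition versus plate controls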
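Assay system: GST-fused GSK3beta enzyme, cell-free / Medium: Tris pH 7.5 buffer with MgCl2, DTT, BSA, heparin / Also added: peptide substrate plus 25 µM ATP (final) / Compound: 10 µM single point / Timing: kinase reaction with compound 60 min at room temperature / Detection: ADP-Glo luminescence / Benchmarks: DMSO neutral wells and GW8510 at 20 µM as positive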
STK33 inh – inhibitors of purified STK33 kinase, primary screen, biochemical, ADP-Glo luminescence, homogeneous, cell-free. Serine/threonine-protein kinase 33 (Homo sapiens), Q9BYT3. MBP phosphorylation. inhibition, % at 10 µM. 320,000 tested, 0.073% active;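 active = inhibition at or above 25%, using the most active replicate where run in duplicate; inactive = inhibition below 25%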
MEKK2mut PB1 HTS – MEK5 binding signal on mutant MEKK2 PB1, primary screen, biochemical, multiplex bead flow cytometry, Alexa488-MEK5 | 290,000 tested, 0.35% active | Alexa488-MEK5 binding to MEKK2 mutant | AID 1530, 2009 | percent response, % at 10 µM; in the data active = percent response above about 24%, passing the limit was not always enough
MEKK2wt confirm – modulators of MEK5 binding to wildtype MEKK2, confirmation, biochemical, single concentration, multiplex bead flow cytometry | 5,900 tested, 2.4% active | Alexa488-MEK5 binding to MEKK2 WT; actives lie on both sides | binding response (% of control), % at 10 µM | AID 1892, 2009 | shares compounds with MEKK3 PB1 HTS; in the data active = binding response below about 16% or above about 210%; inactive = in between
MEKK2mut confirm – mutant MEKK2 PB1-MEK5 binding signal retest – biochemical, single concentration, multiplex bead flow cytometry, confirmation. shares compounds with MEKK3 PB1 HTS. Alexa488-MEK5 binding to MEKK2 mutant. percent response, % at 10 µM. 5,900 tested, 2% active. AID 1893, 2009; in the data active = percent response mostly above about 71%, no sharp cut-off; inactive = mostly below about 38%;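 also: higher means compound restores mutant binding toward wildtype level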
MEKK3 confirm – MEKK3 wild-type PB1 binding to MEK5, inhibitors, confirmation, biochemical, bead multiplex flow cytometry, single concentration, wildtype | shares compounds with MEKK3 PB1 HTS | Alexa488-MEK5 binding to MEKK3; active compounds read low | binding response (% of control), % at 10 µM | 5,900 tested, 1.8% active | AID 1894, 2009;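 active = binding response below 72% of control, or above a set upper limit, though filed actives all read lower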;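 also: lower values mean stronger disruption of MEK5 binding to MEKK3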
Numbers stand for hits; i = inactive; nt = not tested or not shown; + = active, no number; [ ] = dose if it differs, or a comment.

SMILES	GSK3A inh	MEKK3 PB1 HTS	MEKK2wt PB1 HTS	GSK3B inh	STK33 inh	MEKK2mut PB1 HTS	MEKK2wt confirm	MEKK2mut confirm	MEKK3 confirm
N#C/C(=C\C1=C(N2CCOCC2)C(=C\c2ccc(Cl)cc2)/CC1)C(=O)Nc1ccccc1F	i	7.0[inhibitor]	nt	i	i	i	i	i	i
O=C(C[n+]1cccc2ccccc21)c1ccc(NC(=O)c2ccccc2)cc1	i	37[inhibitor]	nt	i	i	nt	i	i	i
CCOC(=O)CSCC(=O)N1N=C(c2cccs2)CC1c1ccc(F)cc1 (stereo not given)	i	i	i	i	i	i	nt	nt	nt
COc1ccc2cnnc(SCC(=O)Nc3ccc(C(=O)O)cc3)c2c1OC	i	143.0	i	i	i	i	i	i	i
COc1cc2c(cc1Cl)/C(=C\CCN(C)C)c1ccccc1S2	i	i	i	i	i	i	nt	nt	nt
Cc1ccc(C(=O)NCC(=O)OC(C)C(=O)Nc2ccc(N(C)C)cc2)s1 (stereo not given)	i	49.0[inhibitor]	i	i	i	i	i	i	i
COCC(=O)N1CCC(Oc2ccc(C(=O)NCCc3ccncc3)cc2)CC1	i	128.0	610.0	i	i	+	i	i	i
CCN1CCN(c2cc(C)c3cc(NC(=S)NCCN(C)C)ccc3n2)CC1	i	i	i	i	i	i	nt	nt	nt
COc1ccc(OCC(=O)Nc2ccccc2OC(F)F)cc1	i	122.0	i	i	i	i	i	i	i
O=C(Nc1cccc(S(=O)(=O)N2CCCCC2)c1)c1ccc2ncsc2c1	i	i	59[inhibitor]	i	i	i	i	i	i
CCn1c(SCC(=O)Nc2ccc(C(=O)OC)cc2)nnc1-c1cccs1	i	i	i	i	i	i	nt	nt	nt
Cc1ccc(Cl)cc1N(CC(=O)NCc1ccccc1)S(C)(=O)=O	i	i	i	i	i	i	nt	nt	nt
Cc1cc(=O)oc2cc(OCc3ccc(C(=O)OCC(=O)Nc4ccc(N(C)C)cc4)cc3)ccc12	nt	i	i	i	nt	i	nt	nt	nt
CCOC(=O)c1c(NC(=O)CCN2CCOCC2)sc2c1CC(C)(C)OC2	i	i	i	i	i	i	nt	nt	nt
CCOC(=O)c1cnc2cc(Cl)c(OC)cc2c1NCC1CCCO1 (stereo not given)	i	i	136.0	nt	i	i	i	i	i
CCN(CC)CCN1c2ccccc2Sc2ccccc21	i	i	i	i	i	i	nt	nt	nt
CC1CCCCC1NC(=O)CO/N=C/c1ccccc1OC(F)F (stereo not given)	i	71.0[inhibitor]	i	i	i	i	i	i	i
O=c1cc(CSc2nnc(COc3ccccc3)o2)c2ccccc2[nH]1	i	125.0	i	i	i	i	i	i	i
NC(=O)c1ccccc1Nc1nc(NCCO)nc(N2CCCC2)n1	i	i	i	i	i	i	nt	nt	nt
COc1ccc(C2(O)CC3CCC(C2)N3c2nc(C)cc(C)c2C#N)cc1 (stereo not given)	i	i	i	i	i	i	nt	nt	nt
O=C1OC(c2ccccc2)=C/C1=C/N1CCOCC1	i	i	i	i	i	i	nt	nt	nt
CCN(Cc1ccccc1)S(=O)(=O)c1ccc(C(=O)N(CCCN(C)C)c2nc3c(F)cccc3s2)cc1	i	i	190.0	i	i	43.0	i	i	i
COc1ccc(C2C(C(=O)Nc3cc(C)on3)c3ccccc3C(=O)N2C)cc1OC (stereo not given)	i	0.0[inhibitor]	0.0[inhibitor]	nt	i	i	i	i	i
Nc1n[nH]c2cc(=O)n(-c3ccc(Cl)cc3)nc12	i	i	i	i	i	i	nt	nt	nt
COc1ccccc1NC(=O)N1CCOCC1	i	i	i	i	i	i	nt	nt	nt
SMILES	GSK3A inh	MEKK3 PB1 HTS	MEKK2wt PB1 HTS	GSK3B inh	STK33 inh	MEKK2mut PB1 HTS	MEKK2wt confirm	MEKK2mut confirm	MEKK3 confirm
Cc1cccc(-c2nn(-c3ccccc3)cc2C(=O)N2CCN(C3CCS(=O)(=O)C3)CC2)c1 (stereo not given)	i	nt	nt	nt	i	nt	nt	nt	nt
CNC(=O)CSc1nnc(C(C)C)n1C	i	136.0	i	i	i	i	i	i	i
Cc1cc(C(=O)COC(=O)C2=COCCO2)c(C)n1-c1ccc2c(c1)OCO2	i	i	i	i	i	i	nt	nt	nt
CCC1=C(c2cc(OC)c(OC)c(OC)c2)C2(CCCC2)C(=O)O1	i	i	i	i	i	i	nt	nt	nt
CCCCN(C)CCNC(=O)C(=O)c1c(C)[nH]c2ccccc12	i	75[inhibitor]	i	i	i	i	i	i	i
CC1CC(C)CN(C(=O)CNC(=O)c2ccc3ccccc3c2)C1 (stereo not given)	i	i	i	i	i	i	nt	nt	nt
O=C(NC1CC1)c1ccc(NS(=O)(=O)c2ccc(F)cc2)cc1	i	nt	nt	i	i	nt	nt	nt	nt
NC1=NC[C@H](c2ccccc2)N1CCCCC1CCCCC1	i	i	146	i	i	i	i	i	i
CCNc1ccc2noc3c2c1C(=O)c1ccccc1-3	i	32.0[inhibitor]	30.0[inhibitor]	i	i	i	i	i	56.0
Cc1[nH]c2ccccc2c1C(=O)C(=O)NCCCc1ccccc1	i	i	i	i	i	i	nt	nt	nt
COc1ccc(P(=O)(COc2ccc([N+](=O)[O-])cc2)c2ccc(OC)cc2)cc1	i	66[inhibitor]	i	i	i	i	i	i	i
COc1ccc(CSc2n[nH]c(C)n2)cc1[N+](=O)[O-]	i	130	i	i	i	i	-3.0[inhibitor]	i	i
CCCc1cc(=O)oc2cc(C)cc(OCC(=O)N3CCC(C(=O)O)CC3)c12	i	i	i	i	i	i	nt	nt	nt
CSc1ccc(NC(=O)NCCN2CCc3ccccc3C2)cc1	i	49[inhibitor]	i	i	i	i	i	i	i
